Results taken from ChEMBL document CHEMBL4270599, “Synthesis of a 3'-C-ethynyl-β-d-ribofuranose purine nucleoside library: Discovery of C7-deazapurine analogs as potent antiproliferative nucleosides” (Eur J Med Chem, 2018).

These compounds were tested on Vaccinia virus (assay: Antiviral activity against Vaccinia virus Lederle infected in HELF cells assessed as inhibition of virus-induced cytopathogenicity). Settings: Orthopoxvirus vaccinia.
Type: functional, organism-based
Method in brief: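 Confluent human embryonic lung fibroblast monolayers in 96-well plates were infected with 100 CCID50 of virus or, for VZV, 20 PFU, in the presence of varying compound concentrations. For HCMV/VZV-type assays, residual virus was removed after 1–2 h before compound addition. Cytopathicity or plaque formation was scored once complete in untreated infected controls. […] Highest concentration tested was 100 μM.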

For `C#C[C@@]1(O)[C@@H](CO)O[C@@H](n2ccc3c(Cl)ccnc32)[C@@H]1O`, which EC50 is on record?
The EC50 was > 100 µM.

How did the EC50 turn out when `C#C[C@@]1(O)[C@@H](CO)O[C@@H](n2cc(Br)c3c(Cl)ccnc32)[C@@H]1O` was run?
Its EC50 is > 100 µM.

`CC[C@@]1(O)[C@@H](CO)O[C@@H](n2cc(Cl)c3c(N)ncnc32)[C@@H]1O` was tested. Which EC50 did it give?
Its EC50 is 0.73 µM.

How did the EC50 turn out when `C#C[C@@]1(O)[C@@H](CO)O[C@@H](n2cc(I)c3c(Cl)ccnc32)[C@@H]1O` was run?
Its EC50 is > 100 µM.

How did the EC50 turn out when `C#C[C@@]1(O)[C@@H](CO)O[C@@H](n2cc(Cl)c3c(Cl)ccnc32)[C@@H]1O` was run?
Its EC50 is > 100 µM.

With `Nc1nc2c(ncn2COCCO)c(=O)[nH]1` [ACYCLOVIR] as the compound, how does the EC50 read?
Its EC50 is > 250 µM.

For `Nc1nc2c(ncn2COC(CO)CO)c(=O)[nH]1` [GANCICLOVIR], which EC50 is on record?
The EC50 was > 100 µM.
